An excerpt weighted towards active compounds, which were near 2.7% of everything screened.
Tb hexokinase = blocks Trypanosoma brucei hexokinase 1 activity. inhibition, % at 10 µM. hit rate 0.11% among 220,000. recombinant TbHK1, G6PDH-coupled NADH A340;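 active = inhibition of 50% or more in the single-dose primary screen; inactive = inhibition below 50%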
14-3-3 Bad inh = disrupts binding of bovine 14-3-3 zeta to phospho-Bad peptide; TR-FRET 14-3-3zeta/Dy647-pBad peptide displacement, 1 h; inhibition, % at 21.7 µM; hit rate 0.71% among 220,000; AID 781;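 active = inhibition above about 70%, limit read from the data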;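 note: 0% = full 14-3-3 plus peptide FRET controls and 100% = background without 14-3-3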
Target sequence (P63103 whole entry, looked up): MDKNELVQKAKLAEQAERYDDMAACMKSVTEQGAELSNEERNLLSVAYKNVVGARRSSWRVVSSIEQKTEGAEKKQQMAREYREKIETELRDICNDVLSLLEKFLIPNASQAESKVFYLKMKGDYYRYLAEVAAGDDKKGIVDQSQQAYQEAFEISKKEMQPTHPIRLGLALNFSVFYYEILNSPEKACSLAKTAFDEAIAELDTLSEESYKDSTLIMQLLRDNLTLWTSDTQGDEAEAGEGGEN
Mdm2 ligase inh = Mdm2 E3 ligase (human) inhibition. Q00987. cell-based MDM2 ubiquitination luciferase reporter, 2 h; 0 = plate control, 100 = twice control, blank-subtracted. signal enhancement, % at 5 µM. hit rate 0.11% among 210,000. AID 1230;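 active = signal enhancement of 30% or more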;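 note: luminescence tracks abundance of the self-degrading MDM2-luciferase fusion protein; higher signal means inhibition of MDM2 E3 ligase activity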
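Buffer or medium: Cells held in DMEM | Assay system: Stable mammalian line carrying autodegrading MDM2–luciferase fusion reporter | Quantity: 2000 cells/well | Times: 4 h settle plus 2 h compound, 37 °C | Doses: One concentration, 5 µM, with 0.2% DMSO | Technique: Luminescence with SteadyLite reagent, 15 min at room temperature | Benchmarks: Plate controls and plate blanks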
Hck Nef HTS = human Hck-Nef kinase inhibition. hit rate 0.68% among 220,000. inhibition, % at 20 µM. AID 463187. Recombinant Hck-YEEI plus Nef, Z-Lyte FRET kinase assay;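 active = Hck-Nef kinase inhibition above about 50%, limit read from the data; inactive = inhibition below that limit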;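 note: 0% = DMSO with Hck plus Nef and 100% = Hck alone without Nef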
Wee1 stabilizer = inhibitors of human Wee1 degradation | P30291 | HeLa Luc-Wee1K328M stability, luciferase luminescence; 100% = proteasome inhibitor MG132 effect | reporter increase, % at 5 µM | hit rate 1.2% among 220,000 | AID 1321;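 active = activation above the mean of all tested compounds plus 3 SD, set per screening run, cut at about 8.8% in these data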;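 note: cells exposed to compound for 20 h before luminescence read; 0% = DMSO alone and 100% = MG132 at 30 µM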
* = called active by the depositor; [ ] = another dose, or the depositor's remark.

Results for CCCNC(=O)C/C(C)=N/NC(=O)COc1ccc(C)cc1Br ?
Tb hexokinase: 28; 14-3-3 Bad inh: 23; Mdm2 ligase inh: 0; Hck Nef HTS: 1; Wee1 stabilizer: -2

Results for O=C(NC(=S)NCC1CCCO1)c1ccc(Cl)cc1 (stereo not given) ?
Tb hexokinase: 3; 14-3-3 Bad inh: -22; Mdm2 ligase inh: -1; Hck Nef HTS: 5; Wee1 stabilizer: 1

Results for COc1cccc(NC(=O)CSC2=C(C#N)C(c3ccco3)C3=C(CCCC3=O)N2)c1 (stereo not given) ?
Tb hexokinase: -8; 14-3-3 Bad inh: -17; Mdm2 ligase inh: -9; Hck Nef HTS: 2; Wee1 stabilizer: 10*

How did Nc1ccc(C(=O)OCC(=O)Nc2ccc3c(c2)OCO3)cc1[N+](=O)[O-] do in these assays?
Tb hexokinase: 10; 14-3-3 Bad inh: 11; Mdm2 ligase inh: -11; Hck Nef HTS: 4; Wee1 stabilizer: 11*

How did CC(C)(C)NC(=O)NC(=O)COc1ccc(Br)cc1Br do in these assays?
Tb hexokinase: -1; 14-3-3 Bad inh: 5; Mdm2 ligase inh: -28; Hck Nef HTS: 1; Wee1 stabilizer: 9.8*

Results for O=C(CNC(c1ccccc1)c1ccccc1)Nc1ccccc1-c1ccccc1 ?
Tb hexokinase: 1; 14-3-3 Bad inh: -5; Mdm2 ligase inh: -15; Hck Nef HTS: -2; Wee1 stabilizer: -3

Results for C/C(CC(=O)NC(C)(C)C)=N\NC(=O)COc1ccc(C)cc1Br ?
Tb hexokinase: 1; 14-3-3 Bad inh: -16; Mdm2 ligase inh: 10; Hck Nef HTS: 26; Wee1 stabilizer: 9.5*

Results for COc1ccccc1CN1CCN(C(=O)c2ccncc2)CC1 ?
Tb hexokinase: -6; 14-3-3 Bad inh: 83*; Mdm2 ligase inh: -16; Hck Nef HTS: 1; Wee1 stabilizer: 0

Results for COC(=O)CSC1=C(C#N)C(=O)NC(c2ccccc2)S1 (stereo not given) ?
Tb hexokinase: -51; 14-3-3 Bad inh: 7; Mdm2 ligase inh: 40*; Hck Nef HTS: -2; Wee1 stabilizer: -1

What do the screens show for `C=CCc1ccccc1OCC(O)CNC` (stereo not given)?
Tb hexokinase: 6; 14-3-3 Bad inh: 1; Mdm2 ligase inh: -18; Hck Nef HTS: 2; Wee1 stabilizer: -2

Results for CCCc1nc2ccccc2c(NC(=O)CN(CC)CC)c1CC ?
Tb hexokinase: -5; 14-3-3 Bad inh: 80*; Mdm2 ligase inh: 1; Hck Nef HTS: 2; Wee1 stabilizer: -3

How did CC1CCN(c2nc3nonc3nc2Nc2ccc(F)cc2)CC1 do in these assays?
Tb hexokinase: -17; 14-3-3 Bad inh: -7; Mdm2 ligase inh: -21; Hck Nef HTS: 23; Wee1 stabilizer: 1

How did CSC1=C(C#N)C(=O)NC(c2ccccc2O)S1 (stereo not given) do in these assays?
Tb hexokinase: -52; 14-3-3 Bad inh: 0; Mdm2 ligase inh: -10; Hck Nef HTS: 18; Wee1 stabilizer: 0

How did O=C(O)c1[nH]c2ccc([N+](=O)[O-])cc2c1-c1ccccc1 do in these assays?
Tb hexokinase: -2; 14-3-3 Bad inh: 0; Mdm2 ligase inh: -4; Hck Nef HTS: 15; Wee1 stabilizer: 4

Results for CCc1[nH]nc(C(=O)N2CCCC(CCC(=O)N3CCN(c4ccccn4)CC3)C2)c1C (stereo not given) ?
Tb hexokinase: -3; 14-3-3 Bad inh: -3; Mdm2 ligase inh: -3; Hck Nef HTS: 16; Wee1 stabilizer: -2

Results for O=[N+]([O-])c1cccc(/C=C/c2ccccn2)c1 ?
Tb hexokinase: 1; 14-3-3 Bad inh: 5; Mdm2 ligase inh: -6; Hck Nef HTS: 18; Wee1 stabilizer: 10.0*

What do the screens show for `COc1nc(-c2ccccc2)ccc1-c1noc(COc2ccccc2)n1`?
Tb hexokinase: 1; 14-3-3 Bad inh: 82*; Mdm2 ligase inh: -9; Hck Nef HTS: 5; Wee1 stabilizer: -1

How did CCCCc1nc2ccccc2c(NC(=O)CN(CC)CC)c1CCC do in these assays?
Tb hexokinase: 0; 14-3-3 Bad inh: 74*; Mdm2 ligase inh: -22; Hck Nef HTS: 1; Wee1 stabilizer: 4

How did CC(C)(C)c1ccc(NC(=O)Nc2ccc(F)cc2)cc1 do in these assays?
Tb hexokinase: -3; 14-3-3 Bad inh: -5; Mdm2 ligase inh: -18; Hck Nef HTS: 22; Wee1 stabilizer: 9.6*

How did O=C(Cc1ccc([N+](=O)[O-])cc1)N1N=C(C2CC2)CC1(O)C(F)(F)F (stereo not given) do in these assays?
Tb hexokinase: 4; 14-3-3 Bad inh: 91*; Mdm2 ligase inh: -5; Hck Nef HTS: -13; Wee1 stabilizer: 0

Results for O=C(COc1ccc(Br)cc1Br)NC(=O)NC1CCCC1 ?
Tb hexokinase: -1; 14-3-3 Bad inh: -7; Mdm2 ligase inh: 5; Hck Nef HTS: 26; Wee1 stabilizer: 2

What do the screens show for `O=C(NC(=S)NCC1CCCO1)c1ccccc1` (stereo not given)?
Tb hexokinase: 2; 14-3-3 Bad inh: -24; Mdm2 ligase inh: 0; Hck Nef HTS: 3; Wee1 stabilizer: 9.0*

How did Nc1ccc(N)c(C(=O)O)c1 do in these assays?
14-3-3 Bad inh: 96*

What do the screens show for `COc1nc(N/N=C/c2ccc(-c3cccc([N+](=O)[O-])c3)o2)nc(N2CCOCC2)n1`?
Tb hexokinase: -3; 14-3-3 Bad inh: 74*[fluorescence artefact?]; Mdm2 ligase inh: -10; Hck Nef HTS: 8; Wee1 stabilizer: -1

What do the screens show for `CC(C)(C)NC(=O)CSc1nc2ccccc2c(=O)[nH]1`?
Tb hexokinase: -4; 14-3-3 Bad inh: 6; Mdm2 ligase inh: -11; Hck Nef HTS: 23; Wee1 stabilizer: 9.6*

What do the screens show for `CCOC(=O)c1ccc(NC(=O)COc2ccccc2OC)cc1`?
Tb hexokinase: 6; 14-3-3 Bad inh: 83*; Mdm2 ligase inh: -5; Hck Nef HTS: 1; Wee1 stabilizer: -4

Results for COc1ccc(Cc2nc3ccccc3n2CC(=O)N/N=C/c2ccc(O)cc2)cc1OC ?
Tb hexokinase: -9; 14-3-3 Bad inh: 6; Mdm2 ligase inh: -14; Hck Nef HTS: 1; Wee1 stabilizer: 0

Results for CC(C)c1ccc(NC(=O)CSc2ncccc2C(=O)Oc2cccc([N+](=O)[O-])c2)cc1 ?
Tb hexokinase: 1; 14-3-3 Bad inh: 18; Hck Nef HTS: 4; Wee1 stabilizer: 2

What do the screens show for `Cc1ccc(-c2nc(CN(C)C3CCOC3)c(C)o2)s1` (stereo not given)?
Tb hexokinase: -4; 14-3-3 Bad inh: -9; Mdm2 ligase inh: 13; Hck Nef HTS: 16; Wee1 stabilizer: 0

How did CC[n+]1c(C)cc(C)n1-c1ccccc1 do in these assays?
Tb hexokinase: 9; 14-3-3 Bad inh: 21; Mdm2 ligase inh: -6; Hck Nef HTS: -19; Wee1 stabilizer: 6

How did NS(=O)(=O)c1ccc(CCNC(=O)/C=C/c2cccc([N+](=O)[O-])c2)cc1 do in these assays?
Tb hexokinase: 1; 14-3-3 Bad inh: -6; Mdm2 ligase inh: -7; Hck Nef HTS: 18; Wee1 stabilizer: 0

How did O=C(CCCc1ccccc1)N1CCc2ccccc21 do in these assays?
Tb hexokinase: 0; 14-3-3 Bad inh: -9; Mdm2 ligase inh: -44; Hck Nef HTS: 1; Wee1 stabilizer: 9.8*
